Screens as filed in PubChem.
Shown are actives, neighbours in structure and some others; about 29% of the full set was active somewhere.
CYP2C19 inh – inhibitors of human CYP2C19; P33261; CYP2C19 Supersomes, luciferin-H EGE luminescence, 30 min; inhibition, % at 5 µM; 96,000 compounds, 21% hits;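 active means CYP2C19 inhibition above a set limit at 5 µM in the primary screen, cut at about 50% in these data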
Ecoli WT expand – blocks growth of wild type E. coli BW25113; growth inhibition, % at 100 µM; AID 710; OD600 absorbance; 98,000 compounds, 0.15% hits;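 active means growth inhibition above about 50% at one test dose, limit read from the data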;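 further: growth measured after 20 h incubation at 37 °C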
CYP2C9 activ – activators of human CYP2C9; recombinant CYP2C9, luciferin-H conversion, luminescence; hits give high values; factor 1 = untreated enzyme, 0 = blocked; activation factor at 5 µM; 96,000 compounds, 1.4% hits; P11712; AID 1024;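 active means activation factor of 2 or more for CYP2C9 at a 5 µM dose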
CYP2C9 inhib – inhibitors of human CYP2C9; CYP2C9 Supersomes, luciferin-H conversion, luminescence; inhibition, % at 5 µM; 96,000 compounds, 20% hits;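 active means blocking of liver enzyme CYP2C9 beyond about 50% at 5 µM, limit read from the data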
tolC growth inh – growth inhibitors of E. coli BW25113 tolC mutant; 65,000 compounds, 2.2% hits; OD615; AID 573; growth inhibition, % at 10 µM (by protocol);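 active means growth inhibition at or above a cutoff equal to the mean over every tested compound plus 3 SD, cut at about 60% in these data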;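 further: growth measured after 20 h incubation at 37 °C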
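test system = E. coli BW25113 ΔtolC::kan bacteria | medium = LB with kanamycin 50 µg/mL | signal = OD at 615 nm | schedule = 37 °C, 20 h exposure | evaluation = % inhibition of E. coli growth | compound dosing = one dose of 10 µM final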
CYP2C19 activ – increases human CYP2C19 enzyme activity; recombinant CYP2C19, luciferin-H EGE luminescence; hits give high values; 0 = fully inhibited enzyme, 1 = untreated enzyme; activation factor at 5 µM; 96,000 tested, under 10 active; AID 1025;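 active means activation factor of at least 2 at 5 µM in the primary screen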
Hits are given with their value.

Screening CN(C)c1ccc(C2C3C(=O)N(c4ccc(C(=O)O)cc4)C(=O)C3ON2c2ccccc2)cc1 (stereo not drawn) returned CYP2C19 inh inactive, Ecoli WT expand inactive, CYP2C9 activ inactive, CYP2C9 inhib inactive, tolC growth inh inactive and CYP2C19 activ inactive.
CCN(CC)S(=O)(=O)c1ccc(NC(=O)C(C)N(c2ccc(OC)cc2)S(C)(=O)=O)cc1 (stereo not drawn) was read as CYP2C19 inh inactive, Ecoli WT expand inactive, CYP2C9 activ inactive, CYP2C9 inhib 56 and CYP2C19 activ inactive.
CCCn1c(SCC(=O)Nc2ccccc2N2CCCCC2)nc2c1c(=O)n(C)c(=O)n2C was read as CYP2C19 inh 78.8, Ecoli WT expand inactive, CYP2C9 activ inactive, CYP2C9 inhib 97.8, tolC growth inh 64.8 and CYP2C19 activ inactive.
`COCCn1nnnc1C(c1ccccc1)N1CCN(Cc2ccc3c(c2)OCO3)CC1` (stereo not drawn) gave CYP2C19 inh inactive, Ecoli WT expand inactive, CYP2C9 activ inactive, CYP2C9 inhib inactive, tolC growth inh inactive and CYP2C19 activ inactive.
For CN1CCN(c2ccc(Cl)cc2NS(=O)(=O)c2ccccc2Cl)CC1 the results were CYP2C19 inh inactive, Ecoli WT expand inactive, CYP2C9 activ inactive, CYP2C9 inhib inactive, tolC growth inh inactive and CYP2C19 activ inactive.
For Cc1c(C(=O)N2CCCCCC2)oc2ccccc12 the results were CYP2C19 inh 91.0, Ecoli WT expand inactive, CYP2C9 activ inactive, CYP2C9 inhib inactive, tolC growth inh inactive and CYP2C19 activ inactive.
Screening CS(=O)(=O)N1CCN(C(=O)c2c(F)cccc2F)CC1 returned CYP2C19 inh inactive, Ecoli WT expand inactive, CYP2C9 activ inactive, CYP2C9 inhib inactive, tolC growth inh inactive and CYP2C19 activ inactive.
`O=C1NC(=S)N/C1=C/c1cc([N+](=O)[O-])ccc1O` gave CYP2C19 inh inactive, Ecoli WT expand inactive, CYP2C9 activ inactive, CYP2C9 inhib inactive and CYP2C19 activ inactive.
Screening C=CCSc1nnc(NC(=O)COc2ccc3ccccc3c2)s1 returned CYP2C19 inh inactive, Ecoli WT expand inactive, CYP2C9 activ inactive, CYP2C9 inhib inactive and CYP2C19 activ inactive.
`O=C(COC(=O)c1cccc(S(=O)(=O)N2CCOCC2)c1)Nc1ncc(C(F)(F)F)cc1Cl` gave CYP2C19 inh inactive, Ecoli WT expand inactive, CYP2C9 activ inactive, CYP2C9 inhib inactive and CYP2C19 activ inactive.
Cc1ccc(NC(=O)C2CCN(S(=O)(=O)c3cccs3)CC2)cc1C was read as CYP2C19 inh inactive, Ecoli WT expand inactive, CYP2C9 activ inactive, CYP2C9 inhib inactive and CYP2C19 activ inactive.
`CCCc1ncc(C(O)c2cccc3ccccc23)n1C` (stereo not drawn) gave CYP2C19 inh 61, Ecoli WT expand inactive, CYP2C9 activ inactive, CYP2C9 inhib inactive, tolC growth inh inactive and CYP2C19 activ inactive.
`COC(=O)C(NC(C)=O)(Nc1ccc(Br)cn1)C(F)(F)F` (stereo not drawn) gave CYP2C19 inh 82.3, Ecoli WT expand inactive, CYP2C9 activ inactive, CYP2C9 inhib inactive, tolC growth inh inactive and CYP2C19 activ inactive.
COc1ccc(NC(=O)COC(=O)[C@@H]2CCCN2C(=O)c2cccs2)c(OC)c1 was read as CYP2C19 inh inactive, Ecoli WT expand inactive, CYP2C9 activ inactive, CYP2C9 inhib 56 and CYP2C19 activ inactive.
Screening O=c1[nH]cnc2c1N1CCC2CC1 returned CYP2C19 inh inactive, Ecoli WT expand inactive, CYP2C9 activ inactive, CYP2C9 inhib inactive, tolC growth inh inactive and CYP2C19 activ inactive.
O=C(c1cc(-c2cccs2)on1)N1CCCc2ccccc21 was read as CYP2C19 inh 93, Ecoli WT expand inactive, CYP2C9 activ inactive, CYP2C9 inhib inactive, tolC growth inh inactive and CYP2C19 activ inactive.
For COc1ccc(S(=O)(=O)NCCSCc2cccs2)cc1 the results were CYP2C19 inh 94, Ecoli WT expand inactive, CYP2C9 activ inactive, CYP2C9 inhib inactive, tolC growth inh inactive and CYP2C19 activ inactive.
CNC(=O)CC12CC3CC(CC(C3)C1)C2 was read as CYP2C19 inh inactive, Ecoli WT expand inactive, CYP2C9 activ inactive, CYP2C9 inhib inactive and CYP2C19 activ inactive.
Screening O=C(Nc1ccc(Cl)cc1)c1cc(S(=O)(=O)N2CCOCC2)cs1 returned CYP2C19 inh inactive, Ecoli WT expand inactive, CYP2C9 activ inactive, CYP2C9 inhib inactive and CYP2C19 activ inactive.
